Data: ChEMBL document CHEMBL4020760, “Discovery of a Small Molecule Probe That Post-Translationally Stabilizes the Survival Motor Neuron Protein for the Treatment of Spinal Muscular Atrophy” (J Med Chem, 2017)
Active and inactive are the calls of the source. No cut-off for these calls is given here.

Assays:
Plasma [1] = experiment: Tmax in mouse plasma at 20 mg/kg, ip; type: ADME, organism-based; conditions: in vivo
[2] = target: Survival motor neuron protein (Homo sapiens) (UniProt Q16637); experiment: Stabilization of human luc fused SMN protein expressed in HEK293 cells at 10 uM after 24 hrs in presence of 10 uM cycloheximide by luciferase reporter gene assay; type: cell-based
Procedure, shortened: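 SMN2-luciferase reporter cells were maintained in high-glucose DMEM with 10% FBS, Pen/Strep and hygromycin at 37 °C. They were treated at the same time with cycloheximide (10 μM), to block protein synthesis, and with compound or DMSO. Cells were lysed at set time points, and SMN2-luc (firefly) and Renilla-luc activities were read by dual-luciferase assay.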

CYP2C9 = CYP2C9 (Homo sapiens, UniProt P11712); experiment: Inhibition of CYP2C9 (unknown origin) at 10 uM; type: ADME
Plasma [3] = experiment: Half life in mouse plasma at 20 mg/kg, po; type: ADME, organism-based; conditions: in vivo
[4] = target: Survival motor neuron protein (Homo sapiens) (UniProt Q16637); experiment: Stabilization of SMN protein in 3813T fibroblasts derived from human SMA patient assessed as increase in SMN protein level after 48 hrs by SDS-PAGE and immunoblot
Procedure, shortened: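 hTERT-immortalized SMA patient 3813T fibroblasts seeded at 6000/well, next day dosed for 48 h at indicated concentrations, 0.1% DMSO. Lysed in boiling buffer (150 mM NaCl, 10 mM Tris pH 8.0, 2% SDS), run on 10% SDS-PAGE, SMN immunoblotted, normalized to tubulin or actin as fold over DMSO; one-way ANOVA with Dunnett.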

Plasma [5] = experiment: Cmax in mouse plasma at 20 mg/kg, po; type: ADME, organism-based; parameters: dose 20 mg/kg, route oral; conditions: in vivo
[6] = target: Survival motor neuron protein (Homo sapiens) (UniProt Q16637); experiment: Stabilization of human SMN protein expressed in HEK293 cells expressing SMN2 promoter assessed as additive effect on SMN stabilization in presence of 0.1: 0.3 to 10:30 ratio of LDN-76070 to compound after 24 hrs by luciferase reporter gene assay; type: cell-based
Procedure, shortened: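 SMN2 reporter cells exposed 24 h to the two compounds alone or combined at constant ratio, DMSO held at 0.2%, and SMN-luc read. Theoretical additive effect taken as the sum of the single-agent activities.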

Renilla = experiment: Effect on renilla recombinant luciferase protein
Plasma [7] = experiment: Half life in mouse plasma after 60 mins; type: ADME, cell-free; conditions: 1 h
CYP2D6 = CYP2D6 (Homo sapiens, UniProt P10635); experiment: Inhibition of CYP2D6 (unknown origin) at 10 uM; type: ADME
[8] = Fraction unbound in mouse plasma; type: ADME, cell-free
Procedure, shortened: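 Plasma protein binding measured in mouse and human plasma and expressed as percent free.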

[9] = AUC (0 to 24 hrs) in mouse brain at 20 mg/kg, ip; type: ADME, organism-based; parameters: time < 24 hr, dose 20 mg/kg, route intraperitoneal
HEK293 [10] = experiment: Effect on human luciferase-tagged SMN mRNA expressed in HEK293 cells assessed as SMN exon 7 included transcript at 1 and 10 uM after 24 hrs by qRT-PCR relative to GAPDH mRNA expression; type: cell-based
Procedure, shortened: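 SMN2-luciferase reporter cells treated with compound; total RNA isolated with Trizol, DNase I treated and reverse transcribed. SYBR Green qPCR for SMN exon 7-included and full-length transcripts, with GAPDH as reference.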

CYP2C19 = CYP2C19 (Homo sapiens, UniProt P33261); experiment: Inhibition of CYP2C19 (unknown origin) at 10 uM; type: ADME
HEK293 [11] = experiment: Effect on p62 level in HEK293 cells at 10 uM after 8 hrs by immunoblot analysis; type: functional, cell-based; conditions: Homo sapiens
Procedure, shortened: (§1)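 HEK293 cells exposed 8 h to DMSO, compound or chloroquine; LC3 and p62 assessed by immunoblot.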

[12] = target: Survival motor neuron protein (Homo sapiens) (UniProt Q16637); experiment: Stabilization of human SMN protein expressed in HEK293 cells expressing SMN2 promoter after 24 hrs by luciferase reporter gene assay relative to control; type: cell-based
Procedure, shortened: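 SMN2-luc reporter cells seeded at 25,000/well overnight, then treated 24 h with six doses (3-fold serial dilutions, top final 10 or 30 μM), 0.1% DMSO. Firefly and Renilla luciferase read by dual-luciferase assay, normalized to DMSO as percent; EC50 and maximal activation from curves. Mean ± SEM, ≥3 trials.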

Liver = experiment: Half life in human liver microsomes; type: ADME, microsome
Procedure, shortened: (§2)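 Compound stability in mouse and human liver microsomes, expressed as half-life in min.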

[13] = Half life in mouse liver microsomes; type: ADME, microsome; conditions: liver microsomes; procedure, shortened: as §2
Brain [14] = experiment: Half life in mouse brain at 20 mg/kg, ip; type: ADME, organism-based; conditions: in vivo
Brain [15] = experiment: Tmax in mouse brain at 20 mg/kg, ip; type: ADME, organism-based; conditions: in vivo
[16] = Drug degradation in 0.1 to 1 N HCL after 1 to 24 hrs by LC-MS method
Procedure, shortened: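 Compound held in 0.1 N and 1 N HCl at 37 °C for 24 h; aliquots taken at 1, 2, 4, 6 and 24 h and analysed by LCMS for percent degradation.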

CYP1A2 = target: T1, CYP1A2 (Homo sapiens, UniProt P05177); experiment: Inhibition of CYP1A2 (unknown origin) at 10 uM; type: ADME
T1 sequence (P05177 whole entry): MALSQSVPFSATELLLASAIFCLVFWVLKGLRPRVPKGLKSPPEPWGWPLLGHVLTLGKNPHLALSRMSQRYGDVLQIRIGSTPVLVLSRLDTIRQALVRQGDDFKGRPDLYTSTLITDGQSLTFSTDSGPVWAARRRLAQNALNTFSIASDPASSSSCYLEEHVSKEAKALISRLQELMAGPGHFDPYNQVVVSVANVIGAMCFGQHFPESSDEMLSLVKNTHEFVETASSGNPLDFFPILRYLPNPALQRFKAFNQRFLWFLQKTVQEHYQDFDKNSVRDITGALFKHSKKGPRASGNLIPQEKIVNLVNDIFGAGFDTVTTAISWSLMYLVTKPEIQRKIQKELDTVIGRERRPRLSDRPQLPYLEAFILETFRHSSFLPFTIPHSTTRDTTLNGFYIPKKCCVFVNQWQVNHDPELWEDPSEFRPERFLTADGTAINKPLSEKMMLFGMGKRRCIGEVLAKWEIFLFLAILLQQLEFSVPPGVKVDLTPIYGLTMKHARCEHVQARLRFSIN

HEK293 [17] = experiment: Effect on LC3-2 level in HEK293 cells at 10 uM after 8 hrs by immunoblot analysis; type: functional, cell-based; conditions: Homo sapiens; procedure, shortened: as §1

Sequence of Survival motor neuron protein (Homo sapiens) (Q16637 whole entry, the tested form may be a part): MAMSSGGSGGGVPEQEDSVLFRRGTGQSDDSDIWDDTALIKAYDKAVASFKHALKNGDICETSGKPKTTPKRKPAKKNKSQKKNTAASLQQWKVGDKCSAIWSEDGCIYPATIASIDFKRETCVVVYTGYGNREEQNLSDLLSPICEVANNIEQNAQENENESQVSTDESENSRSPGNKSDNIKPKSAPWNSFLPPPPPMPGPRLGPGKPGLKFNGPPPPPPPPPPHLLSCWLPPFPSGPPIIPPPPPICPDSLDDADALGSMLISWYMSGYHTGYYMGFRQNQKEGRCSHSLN
Sequence of CYP2C9 (P11712 whole entry): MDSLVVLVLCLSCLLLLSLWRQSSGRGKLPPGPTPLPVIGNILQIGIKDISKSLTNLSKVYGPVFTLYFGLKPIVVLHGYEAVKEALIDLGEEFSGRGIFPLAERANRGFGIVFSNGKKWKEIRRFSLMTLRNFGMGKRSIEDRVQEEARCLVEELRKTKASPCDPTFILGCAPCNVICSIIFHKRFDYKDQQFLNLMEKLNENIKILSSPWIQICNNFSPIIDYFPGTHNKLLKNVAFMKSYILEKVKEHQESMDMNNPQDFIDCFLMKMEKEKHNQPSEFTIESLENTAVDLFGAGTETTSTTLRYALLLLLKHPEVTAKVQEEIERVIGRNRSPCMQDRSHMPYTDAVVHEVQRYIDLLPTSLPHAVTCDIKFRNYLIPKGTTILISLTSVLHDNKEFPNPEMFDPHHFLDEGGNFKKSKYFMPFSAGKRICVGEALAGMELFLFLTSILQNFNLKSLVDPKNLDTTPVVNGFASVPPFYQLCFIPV
Sequence of CYP2C19 (P33261 whole entry): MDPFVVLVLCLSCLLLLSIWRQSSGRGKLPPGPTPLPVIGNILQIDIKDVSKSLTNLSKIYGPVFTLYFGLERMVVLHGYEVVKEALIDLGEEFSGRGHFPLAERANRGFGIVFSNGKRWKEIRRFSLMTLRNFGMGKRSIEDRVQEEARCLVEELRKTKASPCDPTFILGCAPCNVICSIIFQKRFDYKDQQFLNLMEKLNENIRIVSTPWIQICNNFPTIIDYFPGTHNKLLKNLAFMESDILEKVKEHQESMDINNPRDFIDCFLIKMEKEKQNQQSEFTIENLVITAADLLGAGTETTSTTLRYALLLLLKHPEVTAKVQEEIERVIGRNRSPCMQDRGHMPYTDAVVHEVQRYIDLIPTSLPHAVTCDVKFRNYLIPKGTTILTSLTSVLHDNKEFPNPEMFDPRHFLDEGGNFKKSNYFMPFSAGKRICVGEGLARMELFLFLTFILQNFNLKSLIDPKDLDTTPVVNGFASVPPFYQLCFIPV
Sequence of CYP2D6 (P10635 whole entry): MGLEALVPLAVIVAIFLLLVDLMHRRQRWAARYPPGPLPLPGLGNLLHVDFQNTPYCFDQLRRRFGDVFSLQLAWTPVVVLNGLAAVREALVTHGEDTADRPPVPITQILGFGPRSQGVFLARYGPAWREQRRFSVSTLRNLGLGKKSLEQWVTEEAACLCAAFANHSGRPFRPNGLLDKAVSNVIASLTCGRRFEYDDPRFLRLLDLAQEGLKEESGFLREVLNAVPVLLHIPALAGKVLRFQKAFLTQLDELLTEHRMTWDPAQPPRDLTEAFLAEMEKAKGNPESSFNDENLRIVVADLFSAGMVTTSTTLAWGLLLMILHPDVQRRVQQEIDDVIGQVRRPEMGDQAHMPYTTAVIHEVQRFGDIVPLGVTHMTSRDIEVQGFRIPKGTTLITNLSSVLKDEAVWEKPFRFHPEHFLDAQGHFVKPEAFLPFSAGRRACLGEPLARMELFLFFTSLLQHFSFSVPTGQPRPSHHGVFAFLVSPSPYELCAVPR

Compound: O=C(Nc1ncc(C2(O)CCC2)s1)c1ccc(F)c(Cl)c1
- Tmax (Plasma [1]): 0.5 h
- Activity [2]: Active
- inhibition at 10 µM (CYP2C9): < 50%
- t1/2 (Plasma [3]): 3.4 h
- Activity [4]: Dose-dependent effect
- Cmax (Plasma [5]): 286 ng/mL
- Activity [6]: Active
- Activity (Renilla): inactive
- t1/2 (Plasma [7]): 5.43 h
- inhibition at 10 µM (CYP2D6): < 50%
- fraction unbound [8]: 0.047
- AUC(0-t) at 24 h [9]: 51300 ng·h/mL
- Activity (HEK293 [10]): inactive
- inhibition at 10 µM (CYP2C19): < 50%
- Activity (HEK293 [11]): inactive
- Activity [12]: 190%
- t1/2 (Liver): > 2 h
- half-life [13]: 0.65 h
- t1/2 (Brain [14]): 1.9 h
- Tmax (Brain [15]): 0.5 h
- Drug degradation [16]: < 5%
- inhibition at 10 µM (CYP1A2): < 50%
- Activity (HEK293 [17]): inactive
